# Experimental data: ChEMBL document CHEMBL1143805, “Synthesis and antimicrobial activities of some novel 1,2,4-triazolo[3,4-b]-1,3,4-thiadiazoles and 1,2,4-triazolo[3,4-b]-1,3,4-thiadiazines carrying thioalkyl and sulphonyl phenoxy moieties” (2007)
# System: Escherichia coli
# Assay: Antibacterial activity against Escherichia coli ATCC 25922
# Type: functional
# Conditions: not given
# Outline: (§1)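 MIC by serial dilution in Mueller-Hinton broth tubes, pH adjusted to 5.0 with phosphate buffer. A standardized bacterial suspension was inoculated and incubated 16-18 h at 37 °C, and MIC was read as the lowest concentration with no visible growth. Zones were also measured in agar wells on seeded plates, with compounds in DMSO and a DMSO control, triplicate plates, 37 °C for 3-4 days.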
row,Compound,inhibition zone (IZ)
1,COc1ccc(-c2nn3c(COc4ccc(SC)cc4)nnc3s2)cc1,16 mm
2,CCSc1ccc(OCc2nnc3n2N=C(c2ccc(Cl)cc2Cl)CS3)cc1,<10 mm
3,CSc1ccc(OCc2nnc3n2N=C(c2ccc(Cl)cc2Cl)CS3)cc1,16 mm

# Same assay, conditions: Escherichia coli, ATCC 25922
row,MIC,Compound
1,6.25 µg/mL,COc1ccc(-c2nn3c(COc4ccc(SC)cc4)nnc3s2)cc1
2,25 µg/mL,CCSc1ccc(OCc2nnc3n2N=C(c2ccc(Cl)cc2Cl)CS3)cc1
3,6.25 µg/mL,CSc1ccc(OCc2nnc3n2N=C(c2ccc(Cl)cc2Cl)CS3)cc1

# System: Staphylococcus aureus
# Assay: Antibacterial activity against Staphylococcus aureus ATCC 25923
# Type: functional
# Conditions: not given
# Outline: as §1
row,Compound,inhibition zone (IZ)
1,COc1ccc(-c2nn3c(COc4ccc(SC)cc4)nnc3s2)cc1,16 mm
2,CCSc1ccc(OCc2nnc3n2N=C(c2ccc(Cl)cc2Cl)CS3)cc1,<10 mm
3,CSc1ccc(OCc2nnc3n2N=C(c2ccc(Cl)cc2Cl)CS3)cc1,16 mm

# Same assay, conditions: Staphylococcus aureus, ATCC 25923
row,MIC,Compound
1,6.25 µg/mL,COc1ccc(-c2nn3c(COc4ccc(SC)cc4)nnc3s2)cc1
2,25 µg/mL,CCSc1ccc(OCc2nnc3n2N=C(c2ccc(Cl)cc2Cl)CS3)cc1
3,6.25 µg/mL,CSc1ccc(OCc2nnc3n2N=C(c2ccc(Cl)cc2Cl)CS3)cc1

# System: Pseudomonas aeruginosa
# Assay: Antibacterial activity against Pseudomonas aeruginosa ATCC 27853
# Type: functional
# Conditions: not given
# Outline: as §1
row,Compound,inhibition zone (IZ)
1,COc1ccc(-c2nn3c(COc4ccc(SC)cc4)nnc3s2)cc1,16 mm
2,CCSc1ccc(OCc2nnc3n2N=C(c2ccc(Cl)cc2Cl)CS3)cc1,<10 mm
3,CSc1ccc(OCc2nnc3n2N=C(c2ccc(Cl)cc2Cl)CS3)cc1,16 mm

# Same assay, conditions: Pseudomonas aeruginosa, ATCC 27853
row,MIC,Compound
1,6.25 µg/mL,COc1ccc(-c2nn3c(COc4ccc(SC)cc4)nnc3s2)cc1
2,25 µg/mL,CCSc1ccc(OCc2nnc3n2N=C(c2ccc(Cl)cc2Cl)CS3)cc1
3,6.25 µg/mL,CSc1ccc(OCc2nnc3n2N=C(c2ccc(Cl)cc2Cl)CS3)cc1

# System: Klebsiella pneumoniae
# Assay: Antibacterial activity against Klebsiella pneumoniae
# Type: functional
# Conditions: not given
# Outline: as §1
row,Compound,inhibition zone (IZ)
1,COc1ccc(-c2nn3c(COc4ccc(SC)cc4)nnc3s2)cc1,16 mm
2,CCSc1ccc(OCc2nnc3n2N=C(c2ccc(Cl)cc2Cl)CS3)cc1,<10 mm
3,CSc1ccc(OCc2nnc3n2N=C(c2ccc(Cl)cc2Cl)CS3)cc1,16 mm

# Same assay, conditions: Klebsiella pneumoniae
row,MIC,Compound
1,6.25 µg/mL,COc1ccc(-c2nn3c(COc4ccc(SC)cc4)nnc3s2)cc1
2,25 µg/mL,CCSc1ccc(OCc2nnc3n2N=C(c2ccc(Cl)cc2Cl)CS3)cc1
3,6.25 µg/mL,CSc1ccc(OCc2nnc3n2N=C(c2ccc(Cl)cc2Cl)CS3)cc1

# System: Aspergillus flavus
# Assay: Antifungal activity against Aspergillus flavus NCIM 524
# Type: functional
# Conditions: not given
# Outline: (§2)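 Agar-well diffusion on Sabouraud agar at pH 5.7. Plates were lawned with a saline spore suspension (one loopful in 3 ml), decanted and dried 1 h at 37 °C. Compounds in DMSO went into punched wells, with a DMSO solvent control. Plates were run in triplicate and kept at 37 °C for 3-4 days, with inhibition-zone diameter as read-out.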
row,Compound,inhibition zone (IZ)
1,COc1ccc(-c2nn3c(COc4ccc(SC)cc4)nnc3s2)cc1,16 mm
2,CCSc1ccc(OCc2nnc3n2N=C(c2ccc(Cl)cc2Cl)CS3)cc1,<10 mm
3,CSc1ccc(OCc2nnc3n2N=C(c2ccc(Cl)cc2Cl)CS3)cc1,16 mm

# Same assay, conditions: Aspergillus flavus, NCIM 524
row,MIC,Compound
1,6.25 µg/mL,COc1ccc(-c2nn3c(COc4ccc(SC)cc4)nnc3s2)cc1
2,25 µg/mL,CCSc1ccc(OCc2nnc3n2N=C(c2ccc(Cl)cc2Cl)CS3)cc1
3,6.25 µg/mL,CSc1ccc(OCc2nnc3n2N=C(c2ccc(Cl)cc2Cl)CS3)cc1

# System: Aspergillus fumigatus
# Assay: Antifungal activity against Aspergillus fumigatus NCIM 902
# Type: functional
# Conditions: not given
row,Compound,inhibition zone (IZ)
1,COc1ccc(-c2nn3c(COc4ccc(SC)cc4)nnc3s2)cc1,16 mm
2,CCSc1ccc(OCc2nnc3n2N=C(c2ccc(Cl)cc2Cl)CS3)cc1,<10 mm
3,CSc1ccc(OCc2nnc3n2N=C(c2ccc(Cl)cc2Cl)CS3)cc1,16 mm

# Same assay, conditions: Aspergillus fumigatus, NCIM 902
row,MIC,Compound
1,6.25 µg/mL,COc1ccc(-c2nn3c(COc4ccc(SC)cc4)nnc3s2)cc1
2,25 µg/mL,CCSc1ccc(OCc2nnc3n2N=C(c2ccc(Cl)cc2Cl)CS3)cc1
3,6.25 µg/mL,CSc1ccc(OCc2nnc3n2N=C(c2ccc(Cl)cc2Cl)CS3)cc1

# System: Talaromyces marneffei
# Assay: Antifungal activity against Penicillium marneffei
# Type: functional
# Conditions: not given
# Outline: as §2
row,Compound,inhibition zone (IZ)
1,COc1ccc(-c2nn3c(COc4ccc(SC)cc4)nnc3s2)cc1,16 mm
2,CCSc1ccc(OCc2nnc3n2N=C(c2ccc(Cl)cc2Cl)CS3)cc1,<10 mm
3,CSc1ccc(OCc2nnc3n2N=C(c2ccc(Cl)cc2Cl)CS3)cc1,16 mm

# Same assay, conditions: Talaromyces marneffei
row,MIC,Compound
1,6.25 µg/mL,COc1ccc(-c2nn3c(COc4ccc(SC)cc4)nnc3s2)cc1
2,25 µg/mL,CCSc1ccc(OCc2nnc3n2N=C(c2ccc(Cl)cc2Cl)CS3)cc1
3,6.25 µg/mL,CSc1ccc(OCc2nnc3n2N=C(c2ccc(Cl)cc2Cl)CS3)cc1

# System: Trichophyton benhamiae
# Assay: Antifungal activity against Trichophyton mentagrophytes
# Type: functional, Arthroderma benhamiae
# Conditions: not given
# Outline: as §2
row,Compound,inhibition zone (IZ)
1,COc1ccc(-c2nn3c(COc4ccc(SC)cc4)nnc3s2)cc1,16 mm
2,CCSc1ccc(OCc2nnc3n2N=C(c2ccc(Cl)cc2Cl)CS3)cc1,<10 mm
3,CSc1ccc(OCc2nnc3n2N=C(c2ccc(Cl)cc2Cl)CS3)cc1,16 mm

# Same assay, conditions: Trichophyton benhamiae
row,MIC,Compound
1,6.25 µg/mL,COc1ccc(-c2nn3c(COc4ccc(SC)cc4)nnc3s2)cc1
2,25 µg/mL,CCSc1ccc(OCc2nnc3n2N=C(c2ccc(Cl)cc2Cl)CS3)cc1
3,6.25 µg/mL,CSc1ccc(OCc2nnc3n2N=C(c2ccc(Cl)cc2Cl)CS3)cc1
